{
  "source": "the RNAGym collection of RNA variant scans (doi:10.1126/science.aae0568)",
  "parents": {"B1": {"name": "tRNA (parent)", "chain": "GUUCCGUUGGCGUAAUGGUAACGCGUCUCCCUCCUAAGGAGAAGACUGCGGGUUCGAGUCCCGUACGGAACG"}},
  "note": "This sample holds only a part of the variants without activity.",
  "data": [
    {"variants_of": "B1", "experiment": "yeast fitness relative to wild type (ratio to wild type); higher = fitter; tRNA-Arg(CCU), competitive growth, 37 C, YPD", "method_in_brief": "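A pool of Saccharomyces cerevisiae strains, each with a tRNA-Arg(CCU) gene variant at the native genomic locus, was competed in YPD at 37°C for 24 hours across six parallel replicates. The variants had been chemically synthesised at a 3% per-site mutation rate over 69 sites, and gene amplicons before and after competition were read by 100-nucleotide paired-end sequencing. Darwinian fitness relative to wild type rested on changes in genotype frequencies. Genotypes required ≥ 100 starting reads, and estimates < 0.5 were set to 0.5.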", "values": [
      {"variant": "GUUCCGUUGGCGUAAUGGUAACGCGACUCCGUCCUAAGGAGAAGACUGCGGGUUCGAGUCCCGUACGGAACG", "note": "[U26A C31G]", "yeast fitness": 0.942},
      {"variant": "GUUCCGUUGGCGUAAUGGUAACGCGACUCCCUAGUAAGGAGAAGACUGCGGGUUCGAGUCCCGUACGGAACG", "note": "[U26A C33A C34G]", "yeast fitness": 0.644},
      {"variant": "GUUCCGUUGGCGUAAUGGUAACGCGACUCCCUCCUAAGGACAAGAUUGCGGGUUCGAGUCCCGUACGGAACG", "note": "[U26A G41C C46U]", "yeast fitness": 0.797},
      {"variant": "GUUCCGUUGGCGUAAUGGUAACGCGACUCCCUCCUAAGGAGAACACUGCGGGUUUGAGUCCCGUACUGAACG", "note": "[U26A G44C C55U G67U]", "yeast fitness": 0.759},
      {"variant": "GUUCCGUUGGCGUAAUGGUAACGCGACUCACUCAUAAGGAGAAGCCUGCGGGUUCGAGUCCCGUACGGAACG", "note": "[U26A C30A C34A A45C]", "yeast fitness": "≤ 0.5"},
      {"variant": "GUUCCGUUGGCGUAAUGGUAACGCGACUCCUUCCUAAGGAGAAGACUACGGGUUCGAGUCCCGUACGGAACG", "note": "[U26A C31U G48A]", "yeast fitness": 0.998},
      {"variant": "GUUCCGUUGGCGUAAUGGUAACGCGACUCCCUCCUAAGGAGAAGACUGCGGGUUCGAGUCGCGUACGGAUCG", "note": "[U26A C61G A70U]", "yeast fitness": 0.764},
      {"variant": "GUUCCGUUGGCGUAAUGGUAACGCGACUCCCUCCUAAGGAGAAGACUACGGGUUCGAGUCCAGUACGGAACG", "note": "[U26A G48A C62A]", "yeast fitness": 0.605},
      {"variant": "GUUCCGUUGGCGUAAUGGUAACGCGACUCCCUCCUAAGAACAAGACUGCGGGUCCGAGUCCCGUACGGAACG", "note": "[U26A G39A G41C U54C]", "yeast fitness": "≤ 0.5"},
      {"variant": "GUUCCGUUGGCGUAAUGGUAACGCGACUCCCUCUUAAGGAGAUGACUGCGGGUUCGAGUCCCGUAGGGAACG", "note": "[U26A C34U A43U C66G]", "yeast fitness": 0.628},
      {"variant": "GUUCCGUUGGCGUAAUGGUAACGCGACUCGCUCCUACGGAGAAGACUGCGGGUUCGAGUCCCGUACGGCACG", "note": "[U26A C30G A37C A69C]", "yeast fitness": "≤ 0.5"},
      {"variant": "GUUCCGUUGGCGUAAUGGUAACGCGACUCCCUCGUAAGGAGAAGACUGAGGGCUCGAGUCCCGUACGGUACG", "note": "[U26A C34G C49A U53C A69U]", "yeast fitness": "≤ 0.5"},
      {"variant": "GUUCCGUUGGCGUAAUGGUAACGCGACUCCCUCCUAAGGAGAAGACUGCGGGUUCGAGUACCGUACGGAACG", "note": "[U26A C60A]", "yeast fitness": 0.787},
      {"variant": "GUUCCGUUGGCGUAAUGGUAACGCGACUCCCUCGUAAGGAGAAGACUGCGGGUUCAAGUCCCGUACGGAACG", "note": "[U26A C34G G56A]", "yeast fitness": 0.565},
      {"variant": "GUUCCGUUGGCGUAAUGGUAACGCGACUCCCUCCUAAGAAGAAGACUGCGGGUUCGAGUCCCGUACGGAACG", "note": "[U26A G39A]", "yeast fitness": 0.87},
      {"variant": "GUUCCGUUGGCGUAAUGGUAACGCGACUCCCUCCUAAGGAGAAGACUGCGGGUUCGAGUCCAGUACGGAACG", "note": "[U26A C62A]", "yeast fitness": 0.803},
      {"variant": "GUUCCGUUGGCGUAAUGGUAACGCGACUCCCUCCUAAGAACAAGACUGCGGGUUCGAGUCCCGUACGGAACG", "note": "[U26A G39A G41C]", "yeast fitness": "≤ 0.5"},
      {"variant": "GUUCCGUUGGCGUAAUGGUAACGCGACUCACUCCUACGGAGAUGACUGCGCGUUCGAGUCCCGUACGGAACG", "note": "[U26A C30A A37C A43U G51C]", "yeast fitness": 0.595},
      {"variant": "GUUCCGUUGGCGUAAUGGUAACGCGACUCCUUCCUAAGGAGAAGACUGCGGGUUCGAGUCCCGUCCGGAACG", "note": "[U26A C31U A65C]", "yeast fitness": 0.691},
      {"variant": "GUUCCGUUGGCGUAAUGGUAACGCGACUCCCUCCUAAGGAGAAGACUGCGGGUUCGAGUCCCGUAUGGAACG", "note": "[U26A C66U]", "yeast fitness": 0.824},
      {"variant": "GUUCCGUUGGCGUAAUGGUAACGCGACUCCCUCCUAAGGAGAAGACUGCGGGUUCGAGUCCCGUAAGGAACG", "note": "[U26A C66A]", "yeast fitness": 0.572},
      {"variant": "GUUCCGUUGGCGUAAUGGUAACGCGACUCCCUCCUAAGGAGAAGAAUGCGGGUUCGAGUCCGGUACGGAACG", "note": "[U26A C46A C62G]", "yeast fitness": 0.797},
      {"variant": "GUUCCGUUGGCGUAAUGGUAACGCGACUCCCUCCUAAGGAGAAGACUGGGGGUUCUAGUCCCGUACGGAACG", "note": "[U26A C49G G56U]", "yeast fitness": "≤ 0.5"},
      {"variant": "GUUCCGUUGGCGUAAUGGUAACGCGACUCACUCAUAAGGAGAAGACUCCGGGUUCGAGUCCCGUACGGAACG", "note": "[U26A C30A C34A G48C]", "yeast fitness": 0.583},
      {"variant": "GUUCCGUUGGCGUAAUGGUAACGCGACUCCCUCCUAAGGACAAGACUGCGGGUUCGAGUCCCGUGCAGAACG", "note": "[U26A G41C A65G G67A]", "yeast fitness": "≤ 0.5"},
      {"variant": "GUUCCGUUGGCGUAAUGGUAACGCGACUUCUUCCUAAGGAGAAGACUACGGGUUCGAGUCCCGUACGGAACG", "note": "[U26A C29U C31U G48A]", "yeast fitness": 0.596},
      {"variant": "GUUCCGUUGGCGUAAUGGUAACGCGACUCGCUCCUACGGAGAAGACUGCGGGUUCGAGACCCGUACGGAACG", "note": "[U26A C30G A37C U59A]", "yeast fitness": "≤ 0.5"},
      {"variant": "GUUCCGUUGGCGUAAUGGUAACGCGACUCCCUCCUAAGGAGAAGACUGCGGGUUCGAGUCACGUUCGGAACG", "note": "[U26A C61A A65U]", "yeast fitness": 0.686},
      {"variant": "GUUCCGUUGGCGUAAUGGUAACGCGACUCCCUACUAAGGAGAAGCCUGCGGGUUCGAGUCCCGUACGGAACG", "note": "[U26A C33A A45C]", "yeast fitness": 0.55},
      {"variant": "GUUCCGUUGGCGUAAUGGUAACGCGACUCCCUCGUAAGGAGAUGACUGAGGGUUCGAGUCCCGUACGGAACG", "note": "[U26A C34G A43U C49A]", "yeast fitness": "≤ 0.5"},
      {"variant": "GUUCCGUUGGCGUAAUGGUAACGCGACUCCCUCCUAAGGAGAAGACUGCGGGUUAGAGUCCCGUACGCAACG", "note": "[U26A C55A G68C]", "yeast fitness": "≤ 0.5"},
      {"variant": "GUUCCGUUGGCGUAAUGGUAACGCGACUCCCUACUAAGGAGAAGCCUGCGGGUUCGAGUCCCGUUCCGAACG", "note": "[U26A C33A A45C A65U G67C]", "yeast fitness": "≤ 0.5"},
      {"variant": "GUUCCGUUGGCGUAAUGGUAACGCGACUCCGUCCUAAGGAGAAGACUGCGGGUUCGAGUCCCCUACGGAACG", "note": "[U26A C31G G63C]", "yeast fitness": "≤ 0.5"},
      {"variant": "GUUCCGUUGGCGUAAUGGUAACGCGACUCCCUUCUAAGGAGAAGACUGCGGGCUCGAGUCCCGUACGGAACG", "note": "[U26A C33U U53C]", "yeast fitness": 0.54},
      {"variant": "GUUCCGUUGGCGUAAUGGUAACGCGACUCCAUCCUAAGGAGGAGACUGCGGGUUGGAGUCCCGUACGGAACG", "note": "[U26A C31A A42G C55G]", "yeast fitness": "≤ 0.5"},
      {"variant": "GUUCCGUUGGCGUAAUGGUAACGCGACUCCCUCCUAAGGAGAACACUGCGGGUUCGCGUCCCGUACGGUACG", "note": "[U26A G44C A57C A69U]", "yeast fitness": 0.653},
      {"variant": "GUUCCGUUGGCGUAAUGGUAACGCGACUUCCUUCUAAGGAGAAGACUGCGGGUUCGAGUCCGGUACGGAACG", "note": "[U26A C29U C33U C62G]", "yeast fitness": 1.09},
      {"variant": "GUUCCGUUGGCGUAAUGGUAACGCGACUCCUUCCUAAGGAGAAGACUACGGGUUCGAGUCCCGUGCGGAACG", "note": "[U26A C31U G48A A65G]", "yeast fitness": 0.683}
    ]}
  ]
}
